From ChEMBL document CHEMBL1255362, “Mutations in human immunodeficiency virus type 1 integrase confer resistance to the naphthyridine L-870,810 and cross-resistance to the clinical trial drug GS-9137” (Antimicrob Agents Chemother, 2008)

Tests used:
Assay type in all cases: functional, organism-based
[1] = test system: Human immunodeficiency virus 1; assay: Antiviral activity against HIV 1 3B infected in MT-4 cells assessed as inhibition of virus-induced cytopathic effect by MTT assay; conditions: Human immunodeficiency virus 1, 3B, MT4
Procedure, shortened: (§1)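 MT-4 cells (RPMI 1640, 10% heat-inactivated FCS, 2 mM L-glutamine, 37°C, 5% CO2) infected with 100 to 300 CCID50 of virus, titrated on MT-4 cells. Fivefold serial drug dilutions were present during infection. Protection from viral CPE was read by MTT reduction to formazan, measured spectrophotometrically. IC50 is the concentration giving 50% protection.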

[2] = test system: Human immunodeficiency virus 1; assay: Antiviral activity against HIV 1 3B harboring integrase E92Q S230N double mutant infected in MT-4 cells assessed as inhibition of virus-induced cytopathic effect by MTT assay selected after 20 passages in presence of compound; conditions: Human immunodeficiency virus 1, 3B, MT4; procedure, shortened: as §1
[3] = test system: Human immunodeficiency virus 1; assay: Antiviral activity against HIV 1 3B harboring integrase L34M mutant infected in MT-4 cells assessed as inhibition of virus-induced cytopathic effect by MTT assay selected after 40 passages in presence of compound; conditions: Human immunodeficiency virus 1, 3B, MT4; procedure, shortened: as §1
[4] = test system: Human immunodeficiency virus 1; assay: Antiviral activity against HIV 1 3B harboring integrase E92Q, S230N and L34M triple mutant infected in MT-4 cells assessed as inhibition of virus-induced cytopathic effect by MTT assay selected after 60 passages in presence of compound; conditions: Human immunodeficiency virus 1, 3B, MT4; procedure, shortened: as §1
[5] = test system: Human immunodeficiency virus 1; assay: Antiviral activity against HIV 1 RIN harboring integrase gene infected in MT-4 cells assessed as inhibition of virus-induced cytopathic effect by MTT assay; conditions: Human immunodeficiency virus 1, RIN, MT4; procedure, shortened: as §1
[6] = test system: Human immunodeficiency virus 1; assay: Antiviral activity against HIV 1 RIN harboring integrase gene infected in MT-4 cells assessed as inhibition of virus-induced cytopathic effect by MTT assay after 20 passages selected in presence of compound; conditions: Human immunodeficiency virus 1, RIN, MT4
[7] = test system: Human immunodeficiency virus 1; assay: Antiviral activity against HIV 1 RIN HIV 1 RIN harboring integrase gene infected in MT-4 cells assessed as inhibition of virus-induced cytopathic effect by MTT assay after 40 passages selected in presence of compound; conditions: Human immunodeficiency virus 1, RIN, MT4; procedure, shortened: as §1
[8] = test system: Human immunodeficiency virus 1; assay: Antiviral activity against HIV 1 RIN HIV 1 RIN harboring integrase gene infected in MT-4 cells assessed as inhibition of virus-induced cytopathic effect by MTT assay after 60 passages selected in presence of compound; conditions: Human immunodeficiency virus 1, RIN, MT4; procedure, shortened: as §1
[9] = test system: Human immunodeficiency virus 1; assay: Antiviral activity against HIV 1 NL4.3 assessed as inhibition of virus-induced cytopathic effect by MTT assay; conditions: Human immunodeficiency virus 1, NL4.3; procedure, shortened: as §1
[10] = test system: Human immunodeficiency virus 1; assay: Antiviral activity against HIV 1 NL4.3 harboring integrase L74M mutant infected in human MT-4 cells assessed as inhibition of virus-induced cytopathic effect by MTT assay; conditions: Human immunodeficiency virus 1, NL4.3, MT4; procedure, shortened: as §1
[11] = test system: Human immunodeficiency virus 1; assay: Antiviral activity against HIV 1 NL4.3 integrase E92Q mutant infected in human MT-4 cells assessed as inhibition of virus-induced cytopathic effect by MTT assay; conditions: Human immunodeficiency virus 1, NL4.3, MT4; procedure, shortened: as §1
[12] = test system: Human immunodeficiency virus 1; assay: Antiviral activity against HIV 1 NL4.3 integrase S230N mutant infected in human MT-4 cells assessed as inhibition of virus-induced cytopathic effect by MTT assay; conditions: Human immunodeficiency virus 1, NL4.3, MT4; procedure, shortened: as §1
[13] = test system: Human immunodeficiency virus 1; assay: Antiviral activity against HIV 1 3B infected in MT-4 cells assessed as inhibition of virus-induced cytopathic effect by MTT assay selected after 50 passages in presence of compound; conditions: Human immunodeficiency virus 1, 3B, MT4
Procedure, shortened: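 Selected strains came from serial passage of HIV-1(IIIB) in MT-4 cells, started at MOI 0.01 with drug at 0.005 µM. Cultures were checked for CPE every 3 to 4 days. Supernatant from CPE-positive cultures went onto fresh cells at equal or higher drug concentration; cultures without breakthrough were subcultured at the same concentration. Susceptibility was tested by the MT-4/MTT CPE assay.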

| Compound | EC50 [1] [nM] | EC50 [2] [nM] | EC50 [3] [nM] | EC50 [4] [nM] | EC50 [5] [nM] | EC50 [6] [nM] | EC50 [7] [nM] | EC50 [8] [nM] | EC50 [9] [nM] | EC50 [10] [nM] | EC50 [11] [nM] | EC50 [12] [nM] | IC50 [13] [nM] |
| --- | --- | --- | --- | --- | --- | --- | --- | --- | --- | --- | --- | --- | --- |
| COc1cccc2c1c(C(=O)/C=C(\O)C(=O)O)cn2Cc1ccc(F)cc1 | 390 | 1890 | 1860 | 3610 | 440 | 520 | 1080 | 2610 | 560 | 320 | 660 | 490 | – |
| CC(C)c1nc(CN(C)C(=O)N[C@H](C(=O)N[C@@H](Cc2ccccc2)C[C@H](O)[C@H](Cc2ccccc2)NC(=O)OCc2cncs2)C(C)C)cs1 [RITONAVIR] | 55 | 69 | 69 | 60 | 43 | 39 | 42 | 41 | 130 | 60 | 58 | 90 | – |
| c1cc(CN2CCCNCCNCCCNCC2)ccc1CN1CCCNCCNCCCNCC1 [PLERIXAFOR] | 34 | 49 | 28 | 56 | 14 | 8 | 8 | 8 | – | – | – | – | – |
| Cc1nnc(C(=O)NC(C)(C)c2nc(C(=O)NCc3ccc(F)cc3)c(O)c(=O)n2C)o1 | – | – | – | – | 6 | 10 | 25 | 68 | 5 | 7 | 15 | 9 | – |
| Cc1ccnc2c1NC(=O)c1cccnc1N2C1CC1 [NEVIRAPINE] | 460 | 380 | 350 | 310 | 170 | – | 150 | 150 | – | – | – | – | – |
| Cc1cn([C@H]2C[C@H](N=[N+]=[N-])[C@@H](CO)O2)c(=O)[nH]c1=O [ZIDOVUDINE] | 18 | 18 | 4 | 7 | 18 | 22 | 22 | 22 | 7 | 5 | 7 | 6 | – |
| O=C(NCc1ccc(F)cc1)c1nc(N2CCCCS2(=O)=O)c2cccnc2c1O | 5 | 110 | 170 | 550 | 4 | 18 | 64 | 190 | 4 | 4 | 73 | 7 | 1100 |
| COc1cc2c(cc1Cc1cccc(Cl)c1F)c(=O)c(C(=O)O)cn2[C@H](CO)C(C)C | 1 | 33 | 50 | 77 | 0.7 | 15 | 18 | 59 | 0.7 | 0.6 | 12 | 0.9 | – |
